According to the EternaBench riboswitch data:

Test system: MS2 coat protein
Test: apparent Kd, MS2 coat protein; higher = weaker binding; RNA-MaP array; FMN 200 µM where present
Outline: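 The apparent Kd is the median of filtered binding-curve fits, one per cluster, to green signal normalised to red-channel RNA signal and control-cluster median Fmax. The clusters were on Illumina sequencing chips, and stalled E. coli RNA polymerase had transcribed the designs on them. Titration used SNAP-549-labelled MS2 coat protein from 0.7 or 1.5 nM, doubling to 3 µM, without and then with constant ligand, in 100 mM Tris-HCl pH 7.5, 80 mM KCl, 4 mM MgCl2, BSA, DTT, yeast tRNA and Tween-20.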

[1] = designed as: ON switch for flavin mononucleotide, no ligand
[2] = ligand present: flavin mononucleotide, designed as: ON switch for flavin mononucleotide
[3] = designed as: OFF switch for flavin mononucleotide, no ligand
[4] = ligand present: flavin mononucleotide, designed as: OFF switch for flavin mononucleotide

UGUGUUAUCGGAGGAUAUCGAUAUCAAACAUGAGGAUCACCCAUGUUGAGGAUCACCCAUGUUCACGAGAAGGCCGGCGUACUC
apparent Kd [1]: 112 nM | apparent Kd [2]: 194 nM

UGUUACUAGUAAGGAUAUACUAGCGAUAAGCUAGUAGAAGGUACAGUCUUUUGUAUAUCAUGUUUACAUGAGGAUCACCCAUGU
apparent Kd [1]: 9.09 nM | apparent Kd [2]: 7.49 nM

UGUUGUAAACAGAACAUGAGGAUCACCCAUGUGCUCUCGUGUAAGGAUAUACAUUCGUAUGGAAAGUAGAAGGUACUAAUUAUG
apparent Kd [1]: 103 nM | apparent Kd [2]: 117 nM

UGUUGUAUUACAGGAUAUCUAGAAUUUUUAUUUAGAGAAGGGUAUUCACAUGAGGAUCACCCAUGUAUAUACGAGGAAGUUGUG
apparent Kd [1]: 33.7 nM | apparent Kd [2]: 33.8 nM

UGUUGUAUUACAGGAUAUCUAGGAUUUUUAUUUAGAGAAGGGUAUUCACAUGAGGAUCACCCAUGUAUAUACGAGGAAGUUGUG
apparent Kd [1]: 40.2 nM | apparent Kd [2]: 41.3 nM

UGUUGUAUUACAGGAUAUCUAUUAUUUUUAUAUAGAGAAGGGUAUUCACAUGAGGAUCACCCAUGUAUAUACGAGGAAGUUGUG
apparent Kd [1]: 37.2 nM | apparent Kd [2]: 40.8 nM

UGUUGUUGAUAGGAUAUACAGGUAGGAGUAGGAGUAGAAGGAUCUACAUGAGGAUCACCCAUGUAGGAGUGAGA
apparent Kd [3]: 16.1 nM | apparent Kd [4]: 17.7 nM

UUAAAUAGUGUGAGGAUAUGCUGGUCCUUGGAUCAGCAGAAGGCACAUGAGGAUCACCCAUGUAGUUAAUUUUA
apparent Kd [3]: 39.9 nM | apparent Kd [4]: 253 nM

UUAAAUCAUGUAGGAUAUGCAUGGCGAAGCUACGCAGAAGGACAUGAGGAUCACCCAUGUGCUAGCGUCUGAGAACAGAUGCAA
apparent Kd [3]: 42 nM | apparent Kd [4]: 235 nM

UUAAAUCAUGUAGGAUAUGCAUGGCGAAGCUACGCAGAAGGACAUGAGGAUCACCCAUGUUAUAGCUACUGAGUUCAGUGGCAA
apparent Kd [3]: 107 nM | apparent Kd [4]: 231 nM

UUAAAUCAUGUAGGAUAUGCAUGGCGAAGCUACGCAGAAGGACAUGAGGAUCACCCAUGUUCUGGCUACCGAGUUCGGUGGCAA
apparent Kd [3]: 20.7 nM | apparent Kd [4]: 83.2 nM

UUAAAUCAUGUAGGAUAUGCGUGGAGAAACUAUGCAGAAGGACAUGAGGAUCACCCAUGUGCUUCCGUCUGCGUACAGAUGGUA
apparent Kd [3]: 26.3 nM | apparent Kd [4]: 156 nM

UUAACUCAUGUAGGAUAUGCAUGGCGAAGCUACGCAGAAGGACAUGAGGAUCACCCAUGUUCUAGCGUCUGAAUACAGAUGCAA
apparent Kd [3]: 53.7 nM | apparent Kd [4]: 303 nM

UUAACUCAUGUAGGAUAUGCAUGGCGAAGCUACGCAGAAGGACAUGAGGAUCACCCAUGUUCUAGCGUCUGAGUACAGAUGCAA
apparent Kd [3]: 43.4 nM | apparent Kd [4]: 290 nM

UUAAUUAUACAAGGAUAUCUAAUGGACUUACGACAAACAUGAGGAUCACCCAUGUAAAUAUAUAAAGAGAAGGUGUAUUUUCAG
apparent Kd [1]: 73.5 nM | apparent Kd [2]: 41.5 nM

UUAAUUAUACAAGGAUAUCUAUUGUAAUUUCGUCUUACAUGAGGAUCACCCAUGUUAAUAUUUUUAGAGAAGGUGUAUUUUCAG
apparent Kd [1]: 113 nM | apparent Kd [2]: 63.7 nM

UUAAUUAUACAAGGAUAUCUAUUGUAGUUUCGACUUACAUGAGGAUCACCCAUGUUUUUAUGUUUAGAGAAGGUGUAUUUUCAG
apparent Kd [1]: 104 nM | apparent Kd [2]: 77.3 nM

UUAAUUAUACAAGGAUAUCUAUUGUUCUUUCGACAUACAUGAGGAUCACCCAUGUUAAUAUAUAUAGAGAAGGUGUAUUUUCAG
apparent Kd [1]: 42.2 nM | apparent Kd [2]: 26.3 nM

UUAAUUUGAUGAUAUUAUGAUAUUAGAAGGCUGUACAUGUUGAUACAUGAGGAUCACCCAUGUAUAGAGGAUAUAGACAAUUUU
apparent Kd [3]: 27.8 nM | apparent Kd [4]: 57.3 nM

UUACGUCCCAUUUACAUGAGGAUCACCCAUGUCGAAAGACAUGAGGAUAUGCUACCUAAUUGGUAGCAGAAGGCAUGGACGUCG
apparent Kd [1]: 662 nM | apparent Kd [2]: 347 nM

UUACUAUUACAGAAGGCUAAAUAAUAUAUAAAUGGAGGAUAUGUAACAUGAGGAUCACCCAUGUUUCACCCACAUGAGGAUCAC
apparent Kd [3]: 8.45 nM | apparent Kd [4]: 23.8 nM

UUACUAUUGGAGAAGGCUCGAUAAUAUAUAAAGGGAGGAUAUCCAACAUGAGGAUCACCCAUGUUUCACCCAUAUGAGGAUCAC
apparent Kd [3]: 14.8 nM | apparent Kd [4]: 15.7 nM
